Here are results for 70 compounds from ChEMBL document CHEMBL4513216, “Probing the Open Global Health Chemical Diversity Library for Multistage-Active Starting Points for Next-Generation Antimalarials” (ACS Infect Dis, 2020).

A short description of this data set: Toxicity liver stage against HepG2, at 10uM. The class given is cell-based. Also noted: test concentration 10 uM, cell line HepG2-A16-CD81EGFP. The note with it: human, HepG2-A16-CD81EGFP cells; read-out: INHIBITION
The method in brief:
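Uninfected HepG2-A16-CD81EGFP cells, 3 × 10^3 per well, 1536-well, plated on prespotted compound at 10 μM final, parasite-free screening media added to match infected plates; puromycin 10 μM positive, DMSO 0.5% negative; run in parallel with 48 h PbLuc assay at 37 °C, 5% CO2; viability by CellTiter-Glo luminescence, normalized to controls.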
As to `Cc1nc([C@H]2C[C@H]3CN(C(=O)c4cc(C)c(C)s4)CC[C@@H]3O2)no1`, the cytotoxicity at 10 µM was 0.732%.

For the compound `c1ncn(CC2CCCN(Cc3nnc(C4CC4)o3)C2)n1` (stereo not given), the cytotoxicity at 10 µM is -14.5%.

Take `COCCC(=O)N1C[C@@H]2COC[C@]2(COCc2cccnc2)C1`: the cytotoxicity at 10 µM was -4.23%.

For the compound `CCOCC(=O)NCC(Cc1cccc(F)c1)N1CCCCC1=O` (stereo not given), the cytotoxicity at 10 µM was -1.89%.

As to `O=C(c1cccnc1N1CCCC1)N1CCOC(c2ccccc2)C1` (stereo not given), the cytotoxicity at 10 µM amounted to 3.13%.

`Cc1ccsc1CN(CCN(C)C)C(=O)c1ccc(C#N)nc1`: the cytotoxicity at 10 µM is -120%.

On to `O=S1(=O)N(c2ccccc2)C[C@H](O)[C@]12CCNC2`, for which the cytotoxicity at 10 µM is 0.827%.

On to `NC(=O)CN1CCCC(c2ccnc(Nc3ncccn3)c2)C1` (stereo not given), for which the cytotoxicity at 10 µM stood at 10.1%.

Consider `Nc1nc2c(c(=O)[nH]1)CCN(C(=O)c1cccc3nccnc13)C2`, for which the cytotoxicity at 10 µM was -11.4%.

Take `COC(=O)CN(C(=O)c1ccc(Cl)o1)c1cccc(F)c1`: the cytotoxicity at 10 µM came to 6.11%.

As to `Cn1ncc2c1C(COCC1CC1)N(Cc1ccoc1)CC2` (stereo not given), the cytotoxicity at 10 µM is 1.04%.

Regarding `O=C(c1cccnc1Oc1ccc(Cl)cc1)N1CC[C@@H](O)C1`, the cytotoxicity at 10 µM was -3.36%.

As to `Cc1nsc(N2CCCN(C(=O)CCc3ccsc3)CC2)n1`, the cytotoxicity at 10 µM turned out to be 3.8%.

For `CCO[C@H]1C[C@@H](O)C12CCN(C1CCN(c3ccccc3C)CC1)CC2`, the cytotoxicity at 10 µM was 9.9%.

On to `O=C(O)CNC(=O)Cc1csc(-c2ccccc2F)n1`, for which the cytotoxicity at 10 µM was -10.5%.

For the compound `Cn1ccnc1SCc1nc(C(C)(C)NC(=O)OC(C)(C)C)no1`, the cytotoxicity at 10 µM is -0.679%.

Consider `Cc1ccc(-c2nc(CN3CCC(C(=O)N(C)C)CC3)cs2)o1`, for which the cytotoxicity at 10 µM turned out to be 1.32%.

Turning to `COc1cccc(-n2c(C)cc(C(=O)NC(C)(C)C(N)=O)c2C)c1`, the cytotoxicity at 10 µM was -2%.

For the compound `Cc1cnc2[nH]c(C(F)(F)F)c(CN3CCCC(CO)C3)c2c1` (stereo not given), the cytotoxicity at 10 µM came to 8.48%.

Take `COCCCn1cnnc1C(C)NC(=O)c1[nH]c2ccc(C)cc2c1C` (stereo not given): the cytotoxicity at 10 µM worked out at 2.52%.

With `COc1cc(C(N)=O)c(N(C)S(C)(=O)=O)cc1OC`, the cytotoxicity at 10 µM is -7.39%.

Consider `Cc1ccc(CN2C[C@@H]3CCCO[C@@H]3[C@H](NS(C)(=O)=O)C2)o1`, for which the cytotoxicity at 10 µM came to 5.16%.

Take `COc1ncc(C(=O)N(Cc2cnn(C)c2)C(C)C)cn1`: the cytotoxicity at 10 µM was determined as 4.23%.

Consider `Cc1oncc1C(=O)N1CCOCC2(CCN(c3ccccn3)C2)C1` (stereo not given), for which the cytotoxicity at 10 µM is -68.3%.

For `COCc1cnc2n1CCN(C1CCCC1)C2C` (stereo not given), the cytotoxicity at 10 µM amounted to 9.13%.

For `CCOc1ccc(N(CC(=O)c2ccccc2)C2=NCCCCC2)cc1`, the cytotoxicity at 10 µM was -2.02%.

For `COc1nccc(N2CC[C@@H](N3CCN(C)CC3)[C@H](O)C2)c1C#N`, the cytotoxicity at 10 µM was -147%.

As for `Cc1cc(C(F)(F)F)nc(CNc2nc(C)nc3c2cnn3C)n1`, the cytotoxicity at 10 µM was -2.24%.

`CC(C)c1nc(Cn2cncn2)n(-c2ccccn2)n1`: the cytotoxicity at 10 µM was -1.03%.

For the compound `O=C(CN1CCOC(Cn2cccn2)C1)NCCc1ccc(F)cc1` (stereo not given), the cytotoxicity at 10 µM is -15.6%.

For the compound `CN(CC1(O)CCCN(c2ccccn2)C1)C(=O)CCc1cccs1` (stereo not given), the cytotoxicity at 10 µM is -26.9%.

Take `CCc1nc(C)sc1CN1C[C@@H](C)[C@@](C)(O)C1`: the cytotoxicity at 10 µM is -1.47%.

Regarding `COCCC1(C(=O)O)CCCN(C(=O)c2cc(C)oc2C)C1` (stereo not given), the cytotoxicity at 10 µM was -5.89%.

For the compound `CN(Cc1ccco1)Cc1ccccc1CNC(=O)c1csnn1`, the cytotoxicity at 10 µM stood at 7.88%.

For `CN1CC(=O)c2sc(NCCc3ccccc3)nc2C1`, the cytotoxicity at 10 µM is -11%.

In the case of `CCOc1ccc(NC(=O)N(CCC#N)Cc2ccccn2)cc1F`, the cytotoxicity at 10 µM is -6%.

For `CCOC(=O)C1CCN(c2cc(C(=O)N3CCOCC3)nc(C)n2)CC1`, the cytotoxicity at 10 µM was -1.07%.

Regarding `CC(=O)N[C@@H]1CN(C(=O)c2cc3ccccc3[nH]2)C[C@H]1c1ccc(C)o1`, the cytotoxicity at 10 µM was -10.2%.

Consider `CC(=O)CN1CC2(CCNCC2)COc2ccccc2S1(=O)=O`, for which the cytotoxicity at 10 µM worked out at 3.13%.

On to `COc1ccnc(N2CCC3(CCCN(C(C)C)C3=O)C2)n1` (stereo not given), for which the cytotoxicity at 10 µM was -8.7%.

Turning to `c1ccc(-n2ncc(CN3CCCC(Cn4cncn4)C3)n2)cc1` (stereo not given), the cytotoxicity at 10 µM is -6.04%.

With `Cc1n[nH]c(C)c1CCNC(=O)C1CCCN(CC(N)=O)C1` (stereo not given), the cytotoxicity at 10 µM is -0.653%.

Regarding `Cc1nn(CCC#N)c(C)c1CCC(=O)N(C(C)C)C1CC1`, the cytotoxicity at 10 µM is -2.72%.

Consider `O=C(N[C@@H]1CN(c2ncccn2)C[C@@H]2CCCO[C@@H]21)c1cccnc1`, for which the cytotoxicity at 10 µM stood at 11.4%.

Take `O=c1c(C(F)(F)F)cccn1Cc1nnc(-c2cccnc2)o1`: the cytotoxicity at 10 µM is -2.93%.

In the case of `Cc1nc(C)n(CC2CCCN(Cc3nnc(-c4ccco4)o3)C2)n1` (stereo not given), the cytotoxicity at 10 µM is -8.33%.

`COCCOC1CCN(C(C(=O)O)c2ccc3c(c2)OCO3)CC1` (stereo not given): the cytotoxicity at 10 µM is 9.07%.

In the case of `Cc1cnc(CN2CCC(N(C)Cc3nnc(C4CC4)n3C)C2)cn1` (stereo not given), the cytotoxicity at 10 µM was -2.31%.

With `Cn1ccc(C(=O)NCc2ccc(CN3CCCC3)cc2)cc1=O`, the cytotoxicity at 10 µM was -13.5%.

For the compound `Cc1oc(C(C)C)cc1C(=O)N1C[C@@H]2CC[C@H]1CN(c1ncccn1)C2`, the cytotoxicity at 10 µM is -126%.

In the case of `CCCc1nc(CN(CC)C(=O)c2ccc(OC)c(OC)c2)no1`, the cytotoxicity at 10 µM was -6.93%.

For the compound `Cc1nc(CN2CCN(c3cncc(Cl)n3)CC2)no1`, the cytotoxicity at 10 µM came to 6.45%.

Consider `CCOCCCNC(=O)C1(C)CCC(=O)N1Cc1ccccc1F` (stereo not given), for which the cytotoxicity at 10 µM was -5.57%.

With `CCc1cnc(N)nc1NCCN1CCCCC1`, the cytotoxicity at 10 µM was -17.8%.

For the compound `CCc1ccc(C2CCCCCN2C(=O)CNC(=O)NC2CC2)o1` (stereo not given), the cytotoxicity at 10 µM was found to be 0.0456%.

As to `Cc1cc(=O)n(CC(=O)NCC2CCCO2)c(-c2ccc(F)cc2)n1` (stereo not given), the cytotoxicity at 10 µM was -10.8%.

For the compound `CCc1ccc(NC(=O)N2C[C@@H]3C[C@H](C(=O)NC(C)C)[C@H](C2)O3)cc1`, the cytotoxicity at 10 µM was -1.67%.

On to `N[C@H]1CN(C(=O)CCc2cc(Cl)no2)C[C@@H]1c1ccccc1`, for which the cytotoxicity at 10 µM is -7.03%.

For the compound `CCc1n[nH]c(C2CN(C(=O)c3cc4c(s3)CCC4)CCO2)n1` (stereo not given), the cytotoxicity at 10 µM was -4.98%.

Take `COCCC(=O)N1CCCC1c1csc(Nc2ccccn2)n1` (stereo not given): the cytotoxicity at 10 µM was -13.2%.

`CC(C)c1nc(CN(C)CC2CCN(CCO)CC2)no1`: the cytotoxicity at 10 µM is -4.32%.

As to `Cn1cccc1CNC(=O)CCCc1nnc2ccccn12`, the cytotoxicity at 10 µM is -5.77%.

Regarding `C[C@H]1CN(CC2CCOCC2)C[C@@]12CCN(Cc1cccnc1)C2=O`, the cytotoxicity at 10 µM turned out to be 1.73%.

For `CC(=O)N1CCC2(CC1)CCN(S(=O)(=O)c1ccccc1)C2`, the cytotoxicity at 10 µM was 2.35%.

For the compound `CC(C)n1[nH]c(=O)c2c1NC(=O)CC2c1cccnc1` (stereo not given), the cytotoxicity at 10 µM was -6.15%.

Turning to `CNC(=O)[C@@H]1COC[C@H]2CN(C(=O)c3ccc(C)c(C)c3)C[C@H]21`, the cytotoxicity at 10 µM was 11.6%.

For the compound `CCN1CCN(C[C@@H]2CN(c3ncc(Cl)cc3Cl)C[C@@H]2CO)CC1`, the cytotoxicity at 10 µM was -6%.

For the compound `Cc1nn(C(C)C)cc1S(=O)(=O)N(C)Cc1nonc1C`, the cytotoxicity at 10 µM was 11.6%.

Consider `c1ccc(CCN2CCN(c3ccc4nncn4n3)CC2)nc1`, for which the cytotoxicity at 10 µM is -7.93%.

For the compound `CC(C)N1CCCC2(CCN(Cc3noc(C4CCCC4)n3)C2)C1=O` (stereo not given), the cytotoxicity at 10 µM worked out at 2.24%.
